“Also recorded” adds a separate entry of the source. Values belong to the compound of their own block, whether it stands above or below them. Where a SMILES comes first, the peptide text is derived from it. [ ]: non-standard residue; d: D form. Nle = CCCC[C@H](N)C(=O)O
What was measured:
p53 in U2OS cells = format: cell-based, human; details: U2OS co-transfected with p53 and Hdm2; 8 h; 50 µM ALLN or 3–15 µM 5
[1] = test system: p53 and Hdm2 in RPE cells; experiment: Cellular p53 and Hdm2 levels in RPE cells by immunoblotting; details: for effect on cellular p53 and Hdm2 levels: 1–10 µM, immunoblotting; for effect on cellular p53 and Hdm2 levels / concentration exhibiting greatest increase in p53 and Hdm2: 8 h; for concentration exhibiting greatest increase in p53 and Hdm2: similar to 50 µM ALLN
Hdm2 [2] = biological target: T1, Hdm2 (Homo sapiens, UniProt Q00987); experiment: Hdm2 electrochemiluminescence assay; format: biochemical; details: for activity in Hdm2 assay: isolated from Hdm2-inhibitory fractions
T1 sequence (Q00987 whole entry): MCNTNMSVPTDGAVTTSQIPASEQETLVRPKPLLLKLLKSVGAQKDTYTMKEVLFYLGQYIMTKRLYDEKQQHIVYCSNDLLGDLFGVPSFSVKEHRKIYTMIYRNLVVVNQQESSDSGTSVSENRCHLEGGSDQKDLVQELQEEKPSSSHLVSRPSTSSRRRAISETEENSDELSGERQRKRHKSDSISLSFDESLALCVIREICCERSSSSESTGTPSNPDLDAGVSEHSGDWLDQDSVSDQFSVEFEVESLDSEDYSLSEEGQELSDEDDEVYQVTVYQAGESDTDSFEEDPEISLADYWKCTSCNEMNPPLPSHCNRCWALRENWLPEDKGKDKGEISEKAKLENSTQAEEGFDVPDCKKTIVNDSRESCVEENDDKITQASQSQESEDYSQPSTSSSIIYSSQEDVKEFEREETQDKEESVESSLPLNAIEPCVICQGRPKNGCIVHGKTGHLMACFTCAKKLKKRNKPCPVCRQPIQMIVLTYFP

[3] = test system: Hdm2 in p53^−/−mdm2^−/− mouse embryo fibroblasts; format: cell-based; details: 10 µM, 8 h; Hdm2 under p53-independent CMV promoter
[4] = Stability of the compound observed while conducting experiments; format: physicochemical
C8 cells [5] = experiment: Cell death by trypan blue exclusion, wild-type p53 MEFs; format: cell-based, mouse; details: 5–20 µM, 20 h
RPE cells = experiment: Cell death by trypan blue exclusion, parental RPE cells; format: cell-based, human; details: 3–25 µM, 17 h
[6] = test system: HCT116-p53^+ and HCT116-p53^− cells; experiment: Killing of HCT116-p53+ compared to HCT116-p53- cells; format: cell-based, human; details: HCT116-p53+ vs HCT116-p53−; data not shown
[7] = test system: U2OS-pG13 cells (p53-responsive luciferase reporter); experiment: p53-responsive luciferase reporter assay in U2OS-pG13 cells; format: cell-based, human; details: 1–10 µM, 22 h
Procedure, shortened: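 U2OS-pG13 cells carry endogenous wild-type p53 and a stably expressed p53-responsive luciferase reporter (pG13). They were incubated for 22 h with test compound at 1–10 µM, with adriamycin at 1 µg/ml as reference. Cells were lysed in reporter lysis buffer and spun at 14,000 g for 20 min. Supernatant luciferase was read as RLU. Values are mean and standard deviation of three independent experiments.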

C8 cells [8] = experiment: PARP cleavage by immunoblotting, C8 cells; format: cell-based, mouse; details: 5–20 µM, 14 h
A9 cells = experiment: Cell death by trypan blue exclusion, p53-deficient MEFs; format: cell-based, mouse; details: 5–20 µM, 20 h
[9] = test system: p53 in HCT116 colon carcinoma cells; experiment: ALLN-induced ubiquitylated p53 in HCT116 cells expressing wild-type p53; format: cell-based, human; details: treatment with both 5 and ALLN; data not shown
RPE-E1A cells = experiment: Cell death by trypan blue exclusion, RPE-E1A cells; format: cell-based, human; details: 3–25 µM, 17 h
Hdm2 [10] = biological target: T1, Hdm2; details: cited from earlier work

SMILES: CCCC[C@@H](C=O)NC(=O)[C@H](CC(C)C)NC(=O)[C@H](CC(C)C)NC(C)=O [ALLN, N-acetyl-leucyl-leucyl-norleucinal, reference compound] (Ac-Leu-Leu-[Nle]-aldehyde)
- effect on p53 degradation / p53 level (p53 in U2OS cells): accumulation of p53
- ubiquitylated forms of p53 (p53 in U2OS cells): higher molecular weight forms of the protein indicative of ubiquitylation

SMILES: COc1cc(CCN(C)C)c2c(c1O)SSSSS2 [Compound 1, Isolissoclinotoxin B]
- effect on p53 levels ([1]; RPE cells, at 1 µM): did not increase p53 levels
- toxicity to RPE cells ([1]; at 10 µM): toxic

SMILES: COc1cc(CCN)c2c(c1OC)SSSSS2 [Compound 2, varacin]
- activity in Hdm2 assay (Hdm2 [2]): very little activity
- effect on cellular p53 and Hdm2 levels ([1]; RPE cells): no discernable cellular effects

SMILES: COc1c(C)c(CCN(C)C)c2c(c1OC)SSSSS2 [Compound 3, N,N-dimethyl-5-methylvaracin]
- activity in Hdm2 assay (Hdm2 [2]): very little activity
- effect on cellular p53 and Hdm2 levels ([1]; RPE cells): no discernable cellular effects

- stability [4]: fairly unstable and degraded over time
SMILES: CSC1=C(CCN)c2nc3ccccc3c3ccnc(c23)C1=O [Compound 4, Diplamine B]
- effect on cellular Hdm2 [3]: increased Hdm2; also recorded: stabilized Hdm2 in MEFs
- effect on cellular p53 and Hdm2 levels ([1]; RPE cells): increased p53 and Hdm2 in cells in a dose-dependent manner
- concentration exhibiting greatest increase in p53 and Hdm2 ([1]; RPE cells): 10 µM

SMILES: NCCc1c2c(c3nccc4c3c1Nc1ccccc1-4)OCS2 [Compound 5, Lissoclinidine B]
- cell death (C8 cells [5]): marked increase in cell death; also recorded: selectively kills cells expressing wild-type p53
- cell death (RPE cells): no effect
- p53-dependent killing [6]: p53-dependent killing
- effect on p53 degradation / p53 level (p53 in U2OS cells): blocked p53 degradation in a dose-dependent manner; also recorded: inhibits Hdm2-mediated p53 degradation
- ubiquitylated forms of p53 (p53 in U2OS cells): absent
- luciferase activity (p53-dependent transactivation) [7]: dose-dependent increase in luciferase activity; also recorded: activates p53 transcription
- effect on cellular Hdm2 [3]: increased Hdm2; also recorded: stabilized Hdm2 in MEFs
- IC50 (Hdm2 [2]): 98.1 ± 6 µM
- PARP cleavage (apoptosis) (C8 cells [8]): cleavage of the poly (ADP-ribose) polymerase (PARP) was observed; also recorded: induces apoptosis in C8 cells
- cell death (A9 cells): relatively resistant
- effect on ALLN-induced ubiquitylated p53 [9]: prevented the accumulation of ALLN-induced ubiquitylated p53
- cell death (RPE-E1A cells): clear dose-dependent increase in cell death; also recorded: selectively kills transformed cells
- effect on cellular p53 and Hdm2 levels ([1]; RPE cells): increased p53 and Hdm2 in cells in a dose-dependent manner
- concentration exhibiting greatest increase in p53 and Hdm2 ([1]; RPE cells): 10 µM

SMILES: c1ccc2c3ccn4cc5c(cc4c-3nc2c1)CCCC5 [sempervirine]
- inhibition of auto-ubiquitylation of Hdm2 (Hdm2 [10]): inhibits auto-ubiquitylation of Hdm2

— publication PMC2718708 (Bioorganic & medicinal chemistry, 2008)
